The list is not random: actives were taken first. Their share in the collection is about 2.4%.
aDG glyco act – increases alpha dystroglycan glycosylation. Pro5-aDG cells, alpha-DG glycosylation AlphaScreen (IIH6); 0% Pro5, 100% B10-LARGE cell signal. hit rate 0.22% among 360,000. activation, % at 10 µM;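 active = activation of at least 8% versus controls, or a plate z-score of at least 8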;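 also: Pro5 are CHO cells carrying HIG-tagged alpha-DG that lacks glycosylation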
TbMetRS inhib – blocks T. brucei methionyl-tRNA synthetase activity; purified T. brucei MetRS, ATP depletion, Kinase-Glo luminescence; inhibition, % at 11.9 µM; hit rate 0.4% among 360,000; AID 624268;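 active = inhibition above a per-plate cutoff of the control wells' mean inhibition plus 3 SD, cut at about 5.5% in these data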;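 also: 0% = DMSO wells median and 100% = median of wells with control inhibitor compound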
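technique = Kinase-Glo luminescence, ATP depletion format | system = purified MetRS (methionyl-tRNA synthetase) enzyme from Trypanosoma brucei | timing = 15 min preincubation, 2 h reaction, all 25 °C | evaluation = percent inhibition versus plate control medians | dosing = single dose, 11.9 µM final nominal, 0.9% final DMSO | also added = substrates ATP, L-methionine and bulk Escherichia coli tRNA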
TAG inh – triacylglycerol accumulation inhibition; H9c2 cells, Nile Red lipid (TAG) fluorescence; cells loaded with 200 µM oleic acid; hit rate 0.66% among 230,000; inhibition, % at 12.5 µM;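 active = pattern-corrected inhibition of lipid staining of at least 50% with the nuclear-stain viability signal not falling by more than 50%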;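 also: 0% = DMSO wells and 100% = triacsin C control wells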
MC4R antag cAMP – human MC4R antagonism in cAMP assay; P32245; hit rate 0.48% among 360,000; MC4R-expressing cells, MTII-stimulated cAMP, LANCE TR-FRET; inhibition, % at 6.5 µM;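 active = inhibition above its plate's cutoff, the mean of tested wells on that plate plus 3 SD, cut at about 29% in these data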;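 also: 0% = Melanotan II alone and 100% = Melanotan II plus saturating MCL0020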
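System – human MC4R-expressing U2OS cells · Also added – Melanotan II · Dosing – one concentration, 6.5 µM nominal · Timing – 30-min compound, 1-h challenge, 1-h detection, room temperature · Measured by – Eu-cAMP/anti-cAMP TR-FRET, emission 671 nm · Replicates – singlicate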
MC4R barr agon – activates human MC4R beta-arrestin recruitment | activation, % at 8.9 µM | P32245 | hit rate 0.98% among 360,000 | U2OS MC4R beta-arrestin complementation, luminescence; percent of melanotan II response, DMSO zero;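 active = activation above a per-plate cutoff, the mean activation of sample wells on that plate plus 3 SD, cut at about 8% in these data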
NTR1 ag – agonists of human neurotensin receptor NTR1; hit rate 0.17% among 330,000; P30989; AID 493036; NTR1-U2OS beta-arrestin-GFP spot imaging, agonist mode; activation, % at 20 µM;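 active = activation at or above 40% of the spot to cytoplasm intensity ratio, with at least 20 cells analyzed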;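 also: 0% = DMSO without peptide and 100% = 100 nM NTR1 peptide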
MC4R barr conf – human MC4R beta-arrestin agonism confirmation; shares compounds with MC4R barr agon; U2OS MC4R beta-arrestin recruitment, luminescence; scaled DMSO 0%, Melanotan II 100%; activation, % at 8.9 µM; hit rate 31% among 2,400;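 active = mean activation across replicates above the hit cutoff set in the earlier primary screen, cut at about 8% in these data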
MOR DOR agonist – OPRM1-OPRD1 heterodimer agonism counter-screen | shares compounds with MC4R barr agon | U2OS PathHunter beta-arrestin, beta-gal luminescence; percent of deltorphin B response, DMSO zero | activation, % at 9.2 µM | hit rate 5.8% among 2,400 | AID 602194;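 active = mean activation across replicates exceeds the hit threshold derived in the earlier primary screen, cut at about 18% in these data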;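 also: 100% = deltorphin B at 0.9 µM final and 0% = DMSO alone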
The depositor's hits bear a star; · = not tested or not shown.

SMILES	aDG glyco act	TbMetRS inhib	TAG inh	MC4R antag cAMP	MC4R barr agon	NTR1 ag	MC4R barr conf	MOR DOR agonist
CC(C)(C)C1CCC(C(=O)Nc2ccccc2)CC1 (configuration not stated)	0	-1	·	-5	10*	2	2	6
COc1ccc(N2CCN(C(=O)c3ccc(Br)cc3)CC2)c([N+](=O)[O-])c1	0	2	-23	3	-2	4	·	·
COC[C@H]1CCCN1c1ccc2c(c1)O[C@H](COCc1ccccc1)CN([C@H](C)c1ccccc1)S2(=O)=O	0	-1	·	·	·	·	·	·
C#CCn1c2ccccc2c(=O)n1CCOc1ccccc1OC	0	0	·	·	·	·	·	·
O=C(COC(=O)c1cccc(Br)c1)NCCc1ccccc1	0	0	·	4	-1	0	·	·
N#C/C(=C\c1ccc(-c2ccc(F)cc2)o1)C(=O)Nc1nc(-c2cccs2)cs1	0	0	·	12	39*	11	19*	1
O=C(COc1ccc2c(c1)CCC2)NCc1ccc(Cl)cc1	0	2	·	8	12*	0	4	7
O=C(Nc1ccc(N2CCN(c3ccc(O)cc3)CC2)cc1)Oc1ccccc1	0	1	·	-7	26*	0	-3	3
COc1ccc(CNC(=O)[C@@H]2CC=C[C@@H]3CCN(Cc4ccc(Cl)c(Cl)c4)C(=O)[C@@H]32)cc1	1	0	-13	1	18*	3	8.8*	3
C/C=C/C(=O)Nc1nnc(-c2ccccc2C)s1	1	-1	·	19	19*	4	1	6
COc1ccc(F)cc1-c1cc(NC(C)=O)c2ncc(-c3cc(OC)c(OC)c(OC)c3)n2c1	0	0	41	-54	11*	·	9.7*	8
CSc1ccc(CCNC(=O)CSc2ccsc2[N+](=O)[O-])cc1	0	-2	11	0	11*	-1	3	12
CC(/C=C/c1ccco1)=N/NC(=O)CNc1ccccc1C	0	-1	1	-4	1	-1	·	·
O=C(Nc1nc2ccccc2s1)c1ccc(F)cc1	0	0	4	13	-1	1	·	·
Cn1cccc1/C=N\NC(=O)Cc1ccc(Br)c2ccccc12	4	1	-41	-1	17*	8	1	6
Cc1cccc(C(=O)OCC(=O)N(C)CC(=O)Nc2ccc(Cl)c(C(F)(F)F)c2)c1	0	0	-10	-4	-2	2	·	·
COc1ccc(-n2nnnc2SCC(=O)c2cccc(OC)c2)cc1	0	0	·	20	1	3	·	·
CCCCCCCCCCCCCCCC[n+]1ccc(/C=N/O)cc1	0	0	·	7	20*	21	64*	16
C=CCN1C(=O)C(Cc2ccc(OC)cc2)S/C1=N\N=C\c1cccs1 (configuration not stated)	0	0	·	-1	9.9*	2	9.7*	2
COc1cc(C(O)c2nc(-c3ccncc3)cs2)ccc1F (configuration not stated)	1	0	-18	-3	-1	·	·	·
COc1cc(NC(=O)CSc2nc3ccccc3c(=O)n2C)ccc1NC(=O)c1ccco1	0	0	·	20	14*	5	0	17
CC1(C(=O)NS(=O)(=O)c2ccc(F)cc2F)CCN1C(=O)CC(c1ccccc1)c1ccccc1 (configuration not stated)	0	0	4	3	0	·	·	·
O=C(Nc1ccc(C(O)(C(F)(F)F)C(F)(F)F)cc1)c1ccc(Cl)c([N+](=O)[O-])c1	0	-1	18	-3	14*	13	15*	10
Cc1ccc(S(=O)(=O)N2C[C@H]3N(C(=O)OC(C)C)N(C(=O)OC(C)C)C[C@H](OC(=O)NCC4CCCCC4)[C@@]3(O)C2)cc1	0	-1	19	8	4	·	·	·
